Rows were chosen to be rich in hits. Some 9.6% of all compounds tested hit in one or more screens of this group.
Ba/F3 V617F tox: loss of viability in JAK2V617F-driven Ba/F3 cells; Ba/F3 EpoR-JAK2V617F viability, ATP luminescence; inhibition, % at 5.6 µM; 220,000 tested, 1.1% active;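 active = inhibition above the campaign mean plus 3 SD over all tested compounds, cut at about 24% in these data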;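 note: cytokine-independent growth of Ba/F3 cells driven by EpoR plus mutant JAK2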
APP transl inh: APP translation inhibition; SH-SY5Y APP 5'UTR-luciferase reporter, luminescence; inhibition, % at 2 µM; 190,000 tested, 0.82% active;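 active = inhibition above a set limit, derived from the sample mean plus 3 SD, cut at about 45% in these data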
BaF3 tox: reduces parental Ba/F3 cell viability, JAK2V617F counter-screen | 220,000 tested, 1.1% active | AID 1486 | inhibition, % at 5.6 µM | CellTiter-Glo ATP luminescence;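 active = inhibition above a per-campaign cutoff, the mean inhibition of all tested compounds plus 3 SD, cut at about 27% in these data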
bCat nuc transl: modulators of beta-catenin nuclear translocation; 190,000 tested, 0.3% active; nuclear translocation activity, % at 5 µM; HeLa beta-catenin nuclear translocation, immunofluorescence imaging;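 active = nuclear translocation activity above 50% at 5 µM, with a well cell count of 50 or more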;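 note: per-cell ratio of nuclear to cytoplasmic median beta-catenin stain intensity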
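Test system: human HeLa cells, native beta-catenin. Compound dosing: 5 µM primary single dose, 0.1% DMSO, 0.02–20 µM confirmation series. Incubation: compound exposure 24 h at 37°C. Detection: beta-catenin immunostaining with DAPI counterstain, 20x imaging, 6 fields/well. Read-out basis: Nuclear/cytoplasmic beta-catenin signal ratio, % activation.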
L major viab: inhibitors of Leishmania major promastigote growth | Leishmania major promastigotes, resazurin fluorescence viability | inhibition, % at 10 µM | 200,000 tested, 9% active; in the data active = inhibition above about 50%;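 note: promastigotes grown with compound for 44 hours at 28 °C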
MT stabilize HCS: stabilizes microtubules in HeLa cells | AID 2205 | 200,000 tested, 0.83% active | % tubulin-high responders, % at 10 µM | HeLa tubulin immunostaining HCS, 24 h; share of cells brighter than vehicle mean+2SD;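 active = plate Z-score above 3 for both tubulin-high and condensed-nucleus cell shares, with cell loss under 80%, at 10 µM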;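 note: anti alpha tubulin signal scored within the nucleus-defined area of each cell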
A number is an active result; - = inactive; ? = inconclusive; . = not tested or not shown.

SMILES	Ba/F3 V617F tox	APP transl inh	BaF3 tox	bCat nuc transl	L major viab	MT stabilize HCS
Cc1cccc2c1N1C(=O)c3c(C(=O)O)cccc3C1CC2C (centres undefined)	-	-	-	-	-	-
CCn1c(CNC(=O)COc2ccc(C(C)C)cc2)nnc1SCC(=O)Nc1ccccc1C(C)C	-	-	-	-	76	-
Fc1ccc(-c2cc3nc4c(c(N5CCOCC5)n3n2)CCCC4)cc1	-	-	-	-	-	-
NC(=O)C1(N2CCCCC2)CCN(S(=O)(=O)c2cc(Cl)ccc2Cl)CC1	-	-	-	.	-	-
COc1ccc(C(C#N)Nc2ccccc2)cc1 (centres undefined)	-	-	-	.	-	-
CN(CCCC(=O)Nc1ccncc1)S(=O)(=O)c1ccc(Cl)cc1	-	-	-	-	86	-
N#Cc1nc(-c2ccc(OCc3ccccc3)cc2)oc1NCCCn1ccnc1	-	-	-	-	52	-
O=C1CC(c2ccco2)Cc2nc(N3CCN(Cc4ccc5c(c4)OCO5)CC3)ncc21 (centres undefined)	-	-	-	-	75	-
O=C(NCCCN1CCOCC1)c1cc2cc(Br)ccc2oc1=O	-	-	-	-	-	-
Fc1ccc(NC(=S)NCc2cccs2)cc1	-	-	-	-	-	-
O=S(=O)(c1cccc2cccnc12)N1CCN(Cc2ccccc2)CC1	-	-	-	-	-	-
COc1ccc2c(c1)CCc1c(C(=O)N(C)c3ccccc3)noc1-2	-	-	-	-	-	-
Cc1nc(-n2[nH]c3c(c2=O)CCCC3)[nH]c(=O)c1Cc1ccccc1	-	-	-	.	96	-
Cc1cnc(CN2CCc3c([nH]c4ccccc34)C2C2CCCCC2)[nH]1 (centres undefined)	-	-	-	-	53.8	-
O=C(N/N=C/c1ccc(-c2cccc([N+](=O)[O-])c2)o1)c1ccc([N+](=O)[O-])cc1	-	-	-	-	64	-
COCCCNC(=S)NNC(=O)c1csc2ccccc12	-	-	-	-	-	-
O=C(NNS(=O)(=O)c1ccccc1)C1CC(c2cccnc2)=NO1 (centres undefined)	-	-	-	-	-	-
CC(C)CC(=O)Nc1cccc(NC(=O)c2ccccc2Cl)c1	-	-	-	-	59	-
CC1CC(C)CN(CC(=O)N2CCOCC2)C1 (centres undefined)	-	-	-	-	-	-
Cc1[nH]c2ccccc2c1C(=O)C(C)OC(=O)c1ccc([N+](=O)[O-])o1 (centres undefined)	-	-	-	-	99	-
CCS(=O)(=O)CCSc1nc2ccccc2s1	-	-	-	-	-	-
CCc1ccc(NC(=O)CSc2nc3ccccc3c(=O)n2CCCN2CCC(C)CC2)cc1	-	-	-	-	77	-
Cc1cnc(C(=O)Nc2nnc(SCc3c(Cl)cccc3Cl)s2)cn1	-	-	-	-	56	-
COc1ccc(N2C(=O)CN(Cc3ccc(OC)c(OC)c3)C2=S)cc1	-	-	-	-	-	-
NS(=O)(=O)c1ccc(N=Nc2c(-c3ccccc3)[nH]n(-c3nc(-c4ccccc4)cs3)c2=O)cc1	-	-	-	-	73.3	-
SMILES	Ba/F3 V617F tox	APP transl inh	BaF3 tox	bCat nuc transl	L major viab	MT stabilize HCS
Cc1cccc(Oc2ccc(S(=O)(=O)N3CCCCC3)cc2N)c1	-	-	-	-	80	-
Cc1ccc(-n2c3c(cc(C(=O)NCc4ccco4)c2=O)C(=O)CCC3)cc1	-	-	-	-	-	-
Cc1nc(N2CCc3ccccc3C2)[nH]c(=O)c1Cc1ccccc1	-	-	-	-	-	-
COc1cccc(N2CCN(C(=O)/C=C/c3ccco3)CC2)c1	-	-	-	-	-	-
COc1ccc(C(=O)NCc2ccccn2)cc1	-	-	-	-	-	-
COc1ccc(/C=C/C(=O)Nc2c(C(=O)O)[nH]c3ccccc23)cc1OC	-	.	-	-	.	.
CCN(CC)C(=O)CSc1nnc([C@@H](N)C(C)C)o1	-	.	-	-	.	.
CC1=C(C(=O)OCc2ccc3c(c2)OCO3)C(c2ccc(F)cc2)NC(=O)N1 (centres undefined)	52	-	31	-	-	15
O=C(CSc1nnc(-c2ccncc2)n1Cc1ccco1)c1ccc(Cl)cc1	-	-	-	.	-	-
CCCCN(C)C1=Nc2cccc3cccc1c23	-	-	-	.	56.9	-
CCOC(=O)C1(CCOC)CCN(Cc2cnc(-c3cccc(C)c3)nc2)CC1	-	-	-	-	-	-
CCc1c(C)sc(NC(=S)N2CCN(S(C)(=O)=O)CC2)c1C(=O)OC	-	.	-	-	.	.
Cc1ccc(O)c(NC(=S)NC(=O)c2ccccc2Cl)c1	-	-	-	-	-	-
CC(C)c1ccc(-c2nnn(CCC(=O)O)n2)cc1	-	82	-	-	-	-
Fc1ccc(Br)cc1C1C=C(c2ccc(Br)cc2)Nc2ncnn21 (centres undefined)	-	-	-	-	-	49
CCO[C@H]1OC(C(=O)NCc2nc3ccccc3[nH]2)=C[C@@H](c2ccccc2)[C@@H]1CCCO	-	-	-	-	-	-
CC(=O)Nc1ccc(NC2=C/C(=N/S(=O)(=O)c3cccs3)c3ccccc3C2=O)cc1	-	-	-	?	100	-
COc1cccc(C(=O)Nc2nnc(-c3ccc(Cl)cc3)o2)c1	.	.	.	-	.	.
Clc1ccc2nc3c4ccccc4cnn3c2c1	-	-	-	-	-	17
O=C1C2C3C=CC(C4CC34)C2C(=O)N1/N=C/c1ccc([N+](=O)[O-])o1 (centres undefined)	-	-	-	.	99.2	-
COc1ccc(CN2CCN(c3ccccn3)CC2)c(OC)c1	-	-	-	-	-	-
CCN(C(=O)COC(=O)CNC(=O)c1ccc(C)s1)c1ccccc1	-	-	-	-	-	-
Cc1ccc(-c2cc(C(=O)N/N=C/c3c(C)nn(C)c3C)c3ccccc3n2)c(C)c1	-	-	-	.	100	-
Cc1ccc2c(c1)N(CC(=O)NCc1cccnc1)C(=O)CO2	-	-	-	-	-	-
CN1C(c2ccc(F)cc2)=CS/C1=C(\C#N)c1nnc2n1-c1ccccc1SC2	-	-	-	-	79.4	-
SMILES	Ba/F3 V617F tox	APP transl inh	BaF3 tox	bCat nuc transl	L major viab	MT stabilize HCS
O=C(NCc1ccco1)c1ccc(S(=O)(=O)N2CCCc3ccccc32)cc1	-	-	-	-	64	-
O=C(Nc1ccc(NC(=O)c2ccccc2Cl)nc1)c1ccncc1	-	-	90	-	-	-
COc1ccc(NCc2nnc(SCc3ccc(Cl)cc3)n2-c2ccccc2)cc1	-	-	-	-	-	-
COc1cccc(Nc2nnc(SCc3cc([N+](=O)[O-])cc4c3OCOC4)s2)c1	-	91.9	-	-	-	-
O=c1c2ccccc2c(C=Nc2ccc(S(=O)(=O)N3CCCCC3)cc2)c(O)n1-c1ccc(Cl)cn1	-	-	-	-	-	-
CCN(CC)S(=O)(=O)c1cccc(C(=O)N/N=C/c2cccc(O)c2O)c1	-	50	-	.	98	-
COc1cc(OC)nc(NC(=O)NS(=O)(=O)c2ccc(OC(F)(F)F)cc2)n1	-	-	-	-	-	-
CC1COC(=O)C(NNc2ccc(Cl)c(Cl)c2)=N1 (centres undefined)	-	-	-	-	100	-
Cc1cccc(NC(=O)N2CCN(Cc3ccc4c(c3)OCO4)CC2)c1C	-	-	-	-	56	-
CC(=O)c1cccc(NC(=O)N2C3CCC2CC(NC(=O)C2CC2)C3)c1 (centres undefined)	-	-	-	-	-	-
Cc1cc(C)cc(SCc2noc(C(=O)NCc3ccccc3)c2C(=O)NCc2ccccc2)c1	.	.	.	-	.	.

High-throughput results deposited in PubChem BioAssay by several laboratories.
